Reference: ChEMBL document CHEMBL1955865, “Synthesis of novel spirooxindole derivatives by one pot multicomponent reaction and their antimicrobial activity” (2012)
≈ marks a conversion by molar mass, not a printed value.

Experiments:
[1] = Antifungal activity against Malassezia pachydermatis at 1000 ug/disc after 48 hrs by disc diffusion assay; type: functional
Outline: (§1)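 Fungal disc diffusion with inoculum from SDA spores (filamentous) or SDB culture (yeast). Test cultures were swabbed on agar, and discs at 1000 µg/disc were left 30 min at room temperature, with a solvent negative control. Plates were incubated 48 h at 27 °C. Zone of inhibition was measured in mm, and the experiment was repeated twice.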

Candida albicans [2] = assay: Antifungal activity against Candida albicans MTCC 227 at 1000 ug/disc after 48 hrs by disc diffusion assay; type: functional; conditions: MTCC 227, 48 h, read-out: IZ; outline: as §1
Botrytis cinerea [3] = assay: Antifungal activity against Botrytis cinerea at 1000 ug/disc after 48 hrs by disc diffusion assay; type: functional; conditions: read-out: IZ; outline: as §1
Staphylococcus aureus [4] = assay: Antibacterial activity against Staphylococcus aureus MTCC 96 after 24 hrs by twofold serial dilution method; type: functional; conditions: MTCC 96, 24 h
Outline: (§2)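 Bacteria grown in Mueller Hinton broth for 24 h at 37 °C and diluted to about 10^4 CFU/ml. Compound in 2% DMSO was serially diluted two-fold (1000 to 15.62 µg/ml) in medium in 96-well plates and inoculated. Plates were incubated 24 h at 37 °C. 5 µl of broth was spotted onto MHA, and MIC was taken as the lowest concentration with no visible growth on agar.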

Staphylococcus aureus [5] = assay: Antibacterial activity against methicillin-resistant Staphylococcus aureus after 24 hrs by twofold serial dilution method; type: functional
Outline: (§3)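 Broth microdilution in MHB following the standard bacterial reference method. Compound was dissolved in DMSO (2%) and serially diluted two-fold from 1000 to 15.62 µg/ml in 96-well plates, with an inoculum of about 10^4 CFU/ml. Streptomycin and ciprofloxacin were positive controls. After 24 h at 37 °C, 5 µl of broth was subcultured on MHA. MIC was the lowest concentration without visible growth on agar.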

Micrococcus luteus [6] = assay: Antibacterial activity against Micrococcus luteus after 24 hrs by twofold serial dilution method; type: functional; outline: as §2
Klebsiella aerogenes [7] = assay: Antibacterial activity against Enterobacter aerogenes MTCC 111 after 24 hrs by twofold serial dilution method; type: functional; conditions: MTCC 111, 24 h; outline: as §2
Proteus vulgaris [8] = assay: Antibacterial activity against Proteus vulgaris MTCC 1771 after 24 hrs by twofold serial dilution method; type: functional; conditions: MTCC 1771, 24 h; outline: as §2
Klebsiella pneumoniae [9] = assay: Antibacterial activity against Klebsiella pneumoniae MTCC 109 after 24 hrs by twofold serial dilution method; type: functional; conditions: MTCC 109, 24 h; outline: as §2
Salmonella typhimurium [10] = assay: Antibacterial activity against Salmonella Typhimurium MTCC 1251 after 24 hrs by two-fold serial dilution method; type: functional, Salmonella enterica subsp. enterica serovar Typhimurium; conditions: Salmonella enterica, MTCC 1251, 24 h; outline: as §2
[11] = tested on: Salmonella enterica subsp. enterica serovar Paratyphi B; assay: Antibacterial activity against Salmonella paratyphi B after 24 hrs by twofold serial dilution method; type: functional; outline: as §3
[12] = Antifungal activity against Malassezia pachydermatis after 48 to 72 hrs by twofold serial dilution method; type: functional
Outline: (§4)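 Broth two-fold serial dilution, 1000 to 15.62 µg/ml, with compound dissolved in 2% DMSO, in 96-well plates. Filamentous fungal spores came from 10-day SDA slants at 28 °C, and yeast from SDB grown 48 h at 28 °C. Incubation was 48-72 h at 28 °C. MIC was the lowest concentration with no visible fungal growth.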

Candida albicans [13] = assay: Antifungal activity against Candida albicans MTCC 227 after 48 to 72 hrs by twofold serial dilution method; type: functional; outline: as §4
Botrytis cinerea [14] = assay: Antifungal activity against Botrytis cinerea after 48 to 72 hrs by twofold serial dilution method; type: functional; outline: as §4
Staphylococcus aureus [15] = assay: Antibacterial activity against Staphylococcus aureus MTCC 96 at 1000 ug/disc after 24 hrs by disc diffusion assay; type: functional; conditions: MTCC 96, 24 h, read-out: IZ
Outline: (§5)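 Disc diffusion on Mueller Hinton agar. Cultures (about 10^4 CFU/ml) were swabbed on and dried 10 min. Discs loaded at 1000 µg/disc were left 30 min at room temperature for diffusion, with a solvent negative control. Plates were incubated 24 h at 37 °C. Inhibition zones were measured in mm, and the experiment was done twice.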

Staphylococcus aureus [16] = assay: Antibacterial activity against methicillin-resistant Staphylococcus aureus at 1000 ug/disc after 24 hrs by disc diffusion assay; type: functional; conditions: read-out: IZ
Outline: (§6)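 Disc diffusion on Mueller Hinton agar. Bacteria were grown 24 h at 37 °C in MHB and diluted to about 10^4 CFU/ml, swabbed onto plates and dried 10 min. Discs were loaded at 1000 μg/disc and held 30 min at room temperature for diffusion. Solvent served as negative control. After 24 h at 37 °C, inhibition zones were read in mm; run twice.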

Micrococcus luteus [17] = assay: Antibacterial activity against Micrococcus luteus at 1000 ug/disc after 24 hrs by disc diffusion assay; type: functional; conditions: read-out: IZ; outline: as §5
Klebsiella aerogenes [18] = assay: Antibacterial activity against Enterobacter aerogenes MTCC 111 at 1000 ug/disc after 24 hrs by disc diffusion assay; type: functional; conditions: MTCC 111, 24 h, read-out: IZ; outline: as §5
Proteus vulgaris [19] = assay: Antibacterial activity against Proteus vulgaris MTCC 1771 at 1000 ug/disc after 24 hrs by disc diffusion assay; type: functional; conditions: MTCC 1771, 24 h, read-out: IZ; outline: as §5
Klebsiella pneumoniae [20] = assay: Antibacterial activity against Klebsiella pneumoniae MTCC 109 at 1000 ug/disc after 24 hrs by disc diffusion assay; type: functional; conditions: MTCC 109, 24 h, read-out: IZ; outline: as §5
Salmonella typhimurium [21] = assay: Antibacterial activity against Salmonella Typhimurium MTCC 1251 at 1000 ug/disc after 24 hrs by disc diffusion assay; type: functional, Salmonella enterica subsp. enterica serovar Typhimurium; conditions: Salmonella enterica, MTCC 1251, 24 h; read-out: IZ; outline: as §5
[22] = tested on: Salmonella enterica subsp. enterica serovar Paratyphi B; assay: Antibacterial activity against Salmonella paratyphi B at 1000 ug/disc after 24 hrs by disc diffusion assay; type: functional; conditions: read-out: IZ; outline: as §6

Row | SMILES | inhibition zone (IZ) [1] [mm] | zone of inhibition at 1000 µg/disc (Candida albicans [2]) [mm] | zone of inhibition at 1000 µg/disc (Botrytis cinerea [3]) [mm] | MIC (Staphylococcus aureus [4]) [µg/mL] | MIC (Staphylococcus aureus [5]) [µg/mL] | MIC (Micrococcus luteus [6]) [µg/mL] | MIC (Klebsiella aerogenes [7]) [µg/mL] | MIC (Proteus vulgaris [8]) [µg/mL] | MIC (Klebsiella pneumoniae [9]) [µg/mL] | MIC (Salmonella typhimurium [10]) [µg/mL] | MIC [11] [µg/mL] | MIC [12] [µg/mL] | MIC (Candida albicans [13]) [µg/mL] | MIC (Botrytis cinerea [14]) [µg/mL] | zone of inhibition at 1000 µg/disc (Staphylococcus aureus [15]) [mm] | zone of inhibition at 1000 µg/disc (Staphylococcus aureus [16]) [mm] | zone of inhibition at 1000 µg/disc (Micrococcus luteus [17]) [mm] | zone of inhibition at 1000 µg/disc (Klebsiella aerogenes [18]) [mm] | zone of inhibition at 1000 µg/disc (Proteus vulgaris [19]) [mm] | zone of inhibition at 1000 µg/disc (Klebsiella pneumoniae [20]) [mm] | also measured
1 | CN1CC2=C(C(=O)c3ccccc3C2=O)C12C(=O)Nc1ccc(Br)cc12 (stereo not drawn) | 10 | 10 | 11 | 15.6 (≈ 38.2 µM) | 250 (≈ 611 µM) | 62.5 (≈ 153 µM) | 62.5 (≈ 153 µM) | 125 (≈ 305 µM) | 500 (≈ 1220 µM) | 31.2 (≈ 76.4 µM) | 500 (≈ 1220 µM) | 500 (≈ 1220 µM) | 500 (≈ 1220 µM) | 250 (≈ 611 µM) | 20 | 12 | 17 | 16 | 12 | 10 | zone of inhibition at 1000 µg/disc (Salmonella typhimurium [21]): 19 mm; zone of inhibition at 1000 µg/disc [22]: 8 mm
2 | CN1CC2=C(C(=O)c3ccccc3C2=O)C12C(=O)Nc1ccccc12 (stereo not drawn) | 11 | 10 | 10 | 62.5 (≈ 189 µM) | 250 (≈ 757 µM) | 125 (≈ 378 µM) | 250 (≈ 757 µM) | 250 (≈ 757 µM) | 125 (≈ 378 µM) | 125 (≈ 378 µM) | 250 (≈ 757 µM) | 250 (≈ 757 µM) | 125 (≈ 378 µM) | 125 (≈ 378 µM) | 15 | 10 | 13 | 10 | 11 | 13 | zone of inhibition at 1000 µg/disc (Salmonella typhimurium [21]): 12 mm; zone of inhibition at 1000 µg/disc [22]: 10 mm
3 | CN1CC2=C(C(=O)c3ccccc3C2=O)C12C(=O)Nc1ccc(I)cc12 (stereo not drawn) | 14 | 11 | 12 | 62.5 (≈ 137 µM) | 500 (≈ 1100 µM) | 15.6 (≈ 34.2 µM) | 250 (≈ 548 µM) | 500 (≈ 1100 µM) | 250 (≈ 548 µM) | 125 (≈ 274 µM) | 500 (≈ 1100 µM) | 125 (≈ 274 µM) | 250 (≈ 548 µM) | 250 (≈ 548 µM) | 16 | 8 | 15 | 12 | 10 | 11 | zone of inhibition at 1000 µg/disc (Salmonella typhimurium [21]): 14 mm; zone of inhibition at 1000 µg/disc [22]: 7 mm
4 | CCN1C(=O)C2(C3=C(CN2C)C(=O)c2ccccc2C3=O)c2ccccc21 (stereo not drawn) | 11 | 10 | 8 | 15.6 (≈ 43.6 µM) | 250 (≈ 698 µM) | 31.2 (≈ 87.2 µM) | 250 (≈ 698 µM) | 62.5 (≈ 174 µM) | 250 (≈ 698 µM) | 31.2 (≈ 87.2 µM) | 500 (≈ 1400 µM) | 250 (≈ 698 µM) | 500 (≈ 1400 µM) | 500 (≈ 1400 µM) | 22 | 13 | 18 | 12 | 15 | 12 | zone of inhibition at 1000 µg/disc (Salmonella typhimurium [21]): 19 mm; zone of inhibition at 1000 µg/disc [22]: 10 mm
5 | Cc1ccc2c(c1)C1(C(=O)N2C)C2=C(CN1C)C(=O)c1ccccc1C2=O (stereo not drawn) | 10 | 12 | 11 | 15.6 (≈ 43.6 µM) | 125 (≈ 349 µM) | 125 (≈ 349 µM) | 62.5 (≈ 174 µM) | 125 (≈ 349 µM) | 250 (≈ 698 µM) | 15.6 (≈ 43.6 µM) | 500 (≈ 1400 µM) | 500 (≈ 1400 µM) | 250 (≈ 698 µM) | 250 (≈ 698 µM) | 22 | 14 | 15 | 17 | 16 | 13 | zone of inhibition at 1000 µg/disc (Salmonella typhimurium [21]): 22 mm; zone of inhibition at 1000 µg/disc [22]: 8 mm
6 | CN1C(=O)C2(C3=C(CN2C)C(=O)c2ccccc2C3=O)c2ccccc21 (stereo not drawn) | 11 | 9 | 8 | 62.5 (≈ 181 µM) | 250 (≈ 726 µM) | 125 (≈ 363 µM) | 125 (≈ 363 µM) | 125 (≈ 363 µM) | 31.2 (≈ 90.7 µM) | 125 (≈ 363 µM) | 250 (≈ 726 µM) | 125 (≈ 363 µM) | 250 (≈ 726 µM) | 250 (≈ 726 µM) | 13 | 10 | 12 | 10 | 10 | 18 | zone of inhibition at 1000 µg/disc (Salmonella typhimurium [21]): 14 mm; zone of inhibition at 1000 µg/disc [22]: 11 mm
7 | C#CCN1C(=O)C2(C3=C(CN2C)C(=O)c2ccccc2C3=O)c2ccccc21 (stereo not drawn) | 10 | 10 | 10 | 125 (≈ 339 µM) | 125 (≈ 339 µM) | 125 (≈ 339 µM) | 250 (≈ 679 µM) | 500 (≈ 1360 µM) | 250 (≈ 679 µM) | 62.5 (≈ 170 µM) | 250 (≈ 679 µM) | 250 (≈ 679 µM) | 250 (≈ 679 µM) | 250 (≈ 679 µM) | 13 | 10 | 12 | 11 | 9 | 11 | zone of inhibition at 1000 µg/disc (Salmonella typhimurium [21]): 15 mm; zone of inhibition at 1000 µg/disc [22]: 10 mm
8 | CCCCN1C(=O)C2(C3=C(CN2C)C(=O)c2ccccc2C3=O)c2ccccc21 (stereo not drawn) | 11 | 10 | 9 | 62.5 (≈ 162 µM) | 500 (≈ 1290 µM) | 250 (≈ 647 µM) | 500 (≈ 1290 µM) | 500 (≈ 1290 µM) | 250 (≈ 647 µM) | 125 (≈ 323 µM) | 500 (≈ 1290 µM) | 250 (≈ 647 µM) | 500 (≈ 1290 µM) | 500 (≈ 1290 µM) | 17 | 8 | 13 | 10 | 10 | 13 | zone of inhibition at 1000 µg/disc (Salmonella typhimurium [21]): 15 mm; zone of inhibition at 1000 µg/disc [22]: 9 mm
9 | CCCCCCN1C(=O)C2(C3=C(CN2C)C(=O)c2ccccc2C3=O)c2ccccc21 (stereo not drawn) | 12 | 14 | 10 | 250 (≈ 603 µM) | 500 (≈ 1210 µM) | 250 (≈ 603 µM) | 250 (≈ 603 µM) | 500 (≈ 1210 µM) | 500 (≈ 1210 µM) | 62.5 (≈ 151 µM) | 500 (≈ 1210 µM) | 250 (≈ 603 µM) | 125 (≈ 302 µM) | 500 (≈ 1210 µM) | 12 | 10 | 10 | 13 | 10 | 10 | zone of inhibition at 1000 µg/disc (Salmonella typhimurium [21]): 16 mm; zone of inhibition at 1000 µg/disc [22]: 8 mm
